Series [1] concerns Ralstonia solanacearum. The experiment in a line: Antibacterial activity against Ralstonia solanacearum CGMCC 1.12711 measured after 12 to 14 hrs by double dilution method. It is filed as functional. The essentials:
(§1)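 Broth double-dilution MIC per NCCLS. Bacteria at 1×10^6 CFU/mL in Luria-Bertani medium. Compounds dissolved in DMSO as stock, then diluted in medium to 200, 100, 50, 25, 12.5, 6.25 and 3.125 nmol/mL (DMSO <0.5%); some also tested at 256–1 µg/mL. Incubated at 37 °C for 12–14 h. MIC read as lowest concentration giving visible growth inhibition.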

The test system of another series is Bacillus cereus. As to the kind of experiment: Antibacterial activity against Bacillus cereus CGMCC 1.1846 after 12 to 14 hrs by double dilution method. It is filed as functional.
Series [2] can be described thus: Cytotoxicity against […] MARC145 cells assessed as cell viability at 8 ug/ml by MTT assay. It is filed as cell-based. The settings on record: chlorocebus aethiops, read-out: Activity.
The subject of a further series is Bacillus subtilis. As to the kind of experiment: Antibacterial activity against Bacillus subtilis 769 after 12 to 14 hrs by double dilution method. Type of series: functional.
Series [3] concerns Staphylococcus aureus. As to the kind of experiment: Antibacterial activity against methicillin-resistant Staphylococcus aureus ATCC 43300 after 12 to 14 hrs by double dilution method. It is filed as functional. In a few lines:
as §1

The nature of series [4]: Cytotoxicity against human L02 cells assessed as cell viability at 8 ug/ml by MTT assay. Type of series: cell-based. The following applies: read-out: Activity. The essentials:
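MTT viability assay on normal cells (MARC 145 monkey kidney, L02 human hepatocyte) exposed to 8 µg/mL; MTT in PBS then 4 h at 37 °C, 5% CO2; formazan dissolved in DMSO with 15 min shaking; absorbance at 540 nm; viability = treated/untreated absorbance × 100%.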
(In general: Tetrazolium dyes change colour on reduction, which living cells bring about.)

Another series concerns Escherichia coli. The experiment in a line: Antibacterial activity against Escherichia coli CGMCC 1.1636 after 12 to 14 hrs by double dilution method. It is filed as functional.
The test system of series [5] is Staphylococcus aureus. As to the kind of experiment: Antibacterial activity against Staphylococcus aureus CGMCC 1.8721 after 12 to 14 hrs by double dilution method. It is filed as functional.
Series [6] can be described thus: Thermal stability of the compound at 1 ug/ml at 65 degC after 6 hrs by UHPLC-ESI-MS/MS analysis. Type of series: physicochemical. The essentials: (§2)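 Sample held at 25 °C 0 h, 37 °C 6 h or 65 °C 6 h, then 5 µL injected on UHPLC coupled to ESI-QTOF MS/MS at 0.4 mL/min; sample 2 µg/mL with mobile phase A 10% acetonitrile (ampicillin sodium) or 1 µg/mL with 35% acetonitrile (test compound); residual parent compound monitored.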

For series [7], the system named is Ralstonia solanacearum. The experiment in a line: Protection against Ralstonia solanacearum-induced infection in eggplant leaf at 8 ug/ml after 3 days relative to control. It is filed as functional.
Series [8] concerns Staphylococcus aureus. As to the kind of experiment: Bactericidal activity against methicillin-resistant Staphylococcus aureus ATCC 43300 assessed as cell shrinkage at 0.5 MIC after 1 hr by scanning electron microscopy analysis. Type of series: functional, organism-based.
The nature of series [9]: Thermal stability of the compound at 1 ug/ml at 37 degC after 6 hrs by UHPLC-ESI-MS/MS analysis. It is filed as physicochemical. The essentials: as §2
Series [10] deals with Ralstonia solanacearum. As to the kind of experiment: Bactericidal activity against Ralstonia solanacearum CGMCC 1.12711 assessed as cell shrinkage at 0.5 MIC after 1 hr by scanning electron microscopy analysis. It is filed as functional, organism-based.
Series [11] relates to Ralstonia solanacearum. As to the kind of experiment: Bactericidal activity against Ralstonia solanacearum CGMCC 1.12711 assessed as cell wall disintegration at 0.5 MIC after 1 hr by scanning electron microscopy analysis. It is filed as functional, organism-based.
For series [12], the system named is Staphylococcus aureus. The experiment in a line: Bactericidal activity against methicillin-resistant Staphylococcus aureus ATCC 43300 assessed as cell wall disintegration at 0.5 MIC after 1 hr by scanning electron microscopy analysis. It is filed as functional, organism-based.
Series [13] has as its system Staphylococcus aureus. As to the kind of experiment: Antibacterial activity against Staphylococcus aureus after 18 hrs. It is filed as functional.
Series [14] in a line: Thermal stability of the compound at 2 ug/ml at 65 degC after 6 hrs by UHPLC-ESI-MS/MS analysis. Type of series: physicochemical. The essentials:
as §2

Series [15] is described as follows: Thermal stability of the compound at 2 ug/ml at 37 degC after 6 hrs by UHPLC-ESI-MS/MS analysis. It is filed as physicochemical. In a few lines: as §2
In series [16] the test system is Staphylococcus aureus. The experiment in a line: Antibacterial activity against multidrug-resistant Staphylococcus aureus XU212 after 24 hrs. The settings on record: XU212, 24 h. Type of series: functional.
For series [17], the system named is Staphylococcus aureus. The experiment in a line: Antibacterial activity against methicillin-resistant Staphylococcus aureus EMRSA15 after 24 hrs. It is filed as functional. The settings on record: EMRSA15, 24 h.
Series [18] deals with Staphylococcus aureus. The experiment in a line: Antibacterial activity against multidrug-resistant Staphylococcus aureus 1199B after 24 hrs. Type of series: functional.
Series [19] has as its system Staphylococcus aureus. The experiment in a line: Antibacterial activity against methicillin-resistant Staphylococcus aureus after 48 hrs by broth microtube dilution method. It is filed as functional.

≈ marks a conversion by molar mass, not a printed value. Calls of active or inactive are those of the source. The calls are words filed in the database; no cut-off is given here. A value given as a limit tells only on which side of the number the result lay.

Regarding `COc1ccc2[nH]c3c(-c4ccc5c(c4)OCO5)[n+](Cc4ccc(C)cc4)ccc3c2c1`, the minimal inhibitory concentration (MIC) is 25 µM in the series with Ralstonia solanacearum [1]; 50 µM against Bacillus cereus; 25 µM with Bacillus subtilis; 25 µM in the series on Staphylococcus aureus [3]; 200 µM in the series on Escherichia coli; 25 µM against Staphylococcus aureus [5]. Also, the viability at 8 ug/ml in [2] was 98.5%; in series [4], 82.2%.

In the case of `COC(=O)c1ccc(-c2c3[nH]c4ccc(OC)cc4c3cc[n+]2Cc2ccc(Br)cc2)cc1`, the MIC was found to be 25 µM against Ralstonia solanacearum [1]; 37.5 µM against Bacillus cereus; 25 µM in the series on Bacillus subtilis; 37.5 µM with Staphylococcus aureus [3]; 25 µM in the series with Staphylococcus aureus [5]. For the same compound, the viability at 8 ug/ml is 94.8% in [2] and 73.5% in series [4].

Turning to `COc1ccc2[nH]c3c(-c4ccc5c(c4)OCO5)[n+](Cc4ccc(C(F)(F)F)cc4)ccc3c2c1.[Br-]`, the Stability result in series [6] and in series [9] was “Stable” throughout. The compound further yielded an Activity in the series on Ralstonia solanacearum [7] of 81.3%. In addition, the MIC with Ralstonia solanacearum [1] was 25 µM; in the series on Bacillus cereus it was 25 µM; against Bacillus subtilis it was 25 µM; in the series with Staphylococcus aureus [3], 12.5 µM; in the series on Escherichia coli, 50 µM; against Staphylococcus aureus [5], 25 µM. Further, the result with Staphylococcus aureus [8], in the series on Ralstonia solanacearum [10], in the series on Ralstonia solanacearum [11] and in the series with Staphylococcus aureus [12] was Active. Moreover, the viability at 8 ug/ml came to 103% in series [2] and 84.6% in [4].

On to `FC(F)(F)c1ccc(C[n+]2ccc3c([nH]c4ccccc43)c2-c2ccco2)cc1`, for which the MIC in the series with Ralstonia solanacearum [1] is 25 µM; in the series with Bacillus cereus, 50 µM; against Bacillus subtilis, 25 µM; with Staphylococcus aureus [3], 25 µM; with Escherichia coli, 50 µM; against Staphylococcus aureus [5] it was 25 µM. The viability at 8 ug/ml was 87.1% in series [2] and 76.2% in series [4].

`Cc1nccc2c1[nH]c1ccccc12` [HARMAN] came in with an MIC against Staphylococcus aureus [13] of 1000 µg/mL (≈ 5490 µM).

Take `COC(=O)c1ccc(-c2c3[nH]c4ccc(OC)cc4c3cc[n+]2Cc2ccc(C(F)(F)F)cc2)cc1`: the MIC in the series with Ralstonia solanacearum [1] is 25 µM; in the series with Bacillus cereus it was 25 µM; with Bacillus subtilis, 25 µM; with Staphylococcus aureus [3] it was 25 µM; against Escherichia coli it was 200 µM; in the series on Staphylococcus aureus [5], 25 µM. In addition, the viability at 8 ug/ml in [2] came out at 93.2%; in [4], 71.6%.

Take `FC(F)(F)c1ccc(C[n+]2ccc3c([nH]c4ccccc43)c2-c2ccc3c(c2)OCO3)cc1`: the MIC in the series on Ralstonia solanacearum [1] came out at 25 µM; against Bacillus cereus, 50 µM; with Bacillus subtilis it was 25 µM; in the series with Staphylococcus aureus [3], 25 µM; with Escherichia coli it was 100 µM; in the series with Staphylococcus aureus [5], 25 µM. The viability at 8 ug/ml in series [2] was determined as 96.3%; in series [4], 85.7%.

For the compound `CC1(C)S[C@@H]2[C@H](NC(=O)[C@H](N)c3ccccc3)C(=O)N2[C@H]1C(=O)[O-].[Na+]` [AMPICILLIN SODIUM], the Stability entry in series [14] and in series [15] was “Unstable” each time. Moreover, the MIC with Ralstonia solanacearum [1] was found to be 3.12 µM; with Bacillus cereus, 200 µM; against Bacillus subtilis it was 1.56 µM; against Staphylococcus aureus [3], 50 µM; in the series with Escherichia coli, 3.12 µM; with Staphylococcus aureus [5], 3.12 µM.

As for `O=c1ccc2nccc3c4ccccc4n1c23` [CANTHIN-6-ONE], the MIC against Staphylococcus aureus [16], against Staphylococcus aureus [17] and in the series on Staphylococcus aureus [18] was 8 to 64 µg/mL (≈ 36.3 to 291 µM) throughout.

In the series with Staphylococcus aureus [19], `Cc1ccc2[nH]c3c[n+](C)ccc3c2c1.[I-]` displayed an MIC of 4 µg/mL.

As for `COC(=O)c1ccc(-c2c3[nH]c4ccccc4c3cc[n+]2Cc2ccccc2)cc1`, the MIC was 100 µM in the series with Ralstonia solanacearum [1]; 200 µM with Bacillus cereus; 100 µM in the series on Bacillus subtilis; 200 µM in the series on Staphylococcus aureus [3]; above 200 µM against Escherichia coli; 100 µM against Staphylococcus aureus [5].

For `COc1ccc2[nH]c3c(-c4ccco4)[n+](Cc4ccc(C(F)(F)F)cc4)ccc3c2c1`, the MIC against Ralstonia solanacearum [1] came out at 25 µM; against Bacillus cereus, 50 µM; against Bacillus subtilis, 25 µM; against Staphylococcus aureus [3], 25 µM; in the series with Escherichia coli, 50 µM; in the series with Staphylococcus aureus [5], 25 µM. Moreover, the viability at 8 ug/ml was 88.5% in series [2] and 74.3% in [4].

With `COC(=O)c1ccc(-c2c3[nH]c4ccccc4c3cc[n+]2Cc2ccc(C)cc2)cc1`, the MIC against Ralstonia solanacearum [1] worked out at 50 µM; in the series on Bacillus cereus, 100 µM; against Bacillus subtilis, 50 µM; in the series with Staphylococcus aureus [3] it was 50 µM; in the series on Escherichia coli, 200 µM; against Staphylococcus aureus [5], 50 µM.

Turning to `COc1ccc2[nH]c3c(-c4ccccn4)[n+](Cc4ccc(C)cc4)ccc3c2c1`, the MIC with Ralstonia solanacearum [1] was 100 µM; in the series with Bacillus cereus, 200 µM; against Bacillus subtilis it was 100 µM; against Staphylococcus aureus [3], 100 µM; in the series on Escherichia coli it was above 200 µM; against Staphylococcus aureus [5], 100 µM.

As for `c1ccc(C[n+]2ccc3c([nH]c4ccccc43)c2-c2ccc3c(c2)OCO3)cc1`, the MIC was 100 µM in the series with Ralstonia solanacearum [1]; 100 µM against Bacillus cereus; 50 µM in the series with Bacillus subtilis; 100 µM in the series with Staphylococcus aureus [3]; above 200 µM in the series with Escherichia coli; 100 µM in the series with Staphylococcus aureus [5].

One may read the MIC as the least concentration at which growth counts as inhibited. A low value points to a more susceptible organism.

For the origin of these results see ChEMBL document CHEMBL4325839, “Design, synthesis and biological evaluations of quaternization harman analogues as potential antibacterial agents” (Eur J Med Chem, 2018).
